In ChEMBL document CHEMBL1687827, “Profiling the Aspergillus fumigatus proteome in response to caspofungin” (2011):
The source made the active and inactive calls. The rule behind the calls is not given here.

What was measured:
Aspergillus fumigatus [1] = experiment: Induction of change in cytosolic small ribosomal subunit S15, putative protein level in iTRAQ114 labelled secreted fraction of drug-susceptible Aspergillus fumigatus KU80 delta-akuB at 0.12 ug/ml after 24 hrs in YPD medium by MS (MS/MS) analysis relative to control; assay type: functional
Method in brief: (§1)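 Conidia at 1 × 10⁵/ml grown shaking at 37°C in YPD with or without 0.12 μg/ml caspofungin; mycelia filtered at 24 or 48 h. Secreted fraction taken from the filtrate; cell wall/plasma membrane pellet recovered after French-press lysis and a 5,000 × g spin. Proteins trypsin-digested and iTRAQ-labelled, drug vs no-drug channels at each time, then 2D LC-MS/MS. Protein ratio is the median of ratios from uniquely assigned peptides after median normalization.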

Aspergillus fumigatus [2] = experiment: Induction of change in SUN domain protein (Uth1), putative protein level in iTRAQ-118 labelled cell wall fraction of drug-resistant Aspergillus fumigatus EMFR-S678P at 0.12 ug/ml after 24 hrs in YPD medium by MS (MS/MS) analysis relative to control; assay type: functional
Method in brief: (§2)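 Conidia at 1 × 10⁵/ml were grown at 37°C, shaking at 225 rpm, in YPD with or without 0.12 μg/ml caspofungin for 24 or 48 h. The culture filtrate was kept as the secreted fraction. Mycelia were lysed by French press in HEPES/glycerol/EDTA/PMSF/DTT buffer, and the 5,000 × g pellet was washed to give CW/PM. Proteins were reduced, alkylated and trypsin-digested at 37°C overnight, then iTRAQ-labelled and run by 2D LC-MS/MS. Ratios are the median of unique-peptide ratios, median-normalized, versus the no-drug control.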

Aspergillus fumigatus [3] = experiment: Induction of change in 14-3-3 family protein ArtA, putative protein level in iTRAQ-116 labelled secreted fraction of drug-susceptible Aspergillus fumigatus KU80 delta-akuB at 0.12 ug/ml after 48 hrs in YPD medium by MS (MS/MS) analysis relative to control; assay type: functional; method in brief: as §1
Aspergillus fumigatus [4] = experiment: Induction of change in IgE-binding gene expression in drug-susceptible Aspergillus fumigatus KU80 delta-akuB at 0.12 ug/ml after 48 hrs in YPD medium by microarray analysis relative to control; assay type: functional
Method in brief: (§3)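 Mycelia grown in YPD ± 0.12 μg/ml caspofungin (1 × 10⁵ conidia/ml, 37°C, shaking) and harvested at 24 or 48 h. Total RNA extracted, DNase-treated and quality-checked; 2 μg labelled per TIGR SOP M007 and hybridized to whole-genome arrays. Three independent experiments with dye flip (6 replicates); drug vs untreated fold change.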

Aspergillus fumigatus [5] = experiment: Induction of change in carbonic anhydrase family gene expression in drug-susceptible Aspergillus fumigatus KU80 delta-akuB at 0.12 ug/ml after 24 hrs in YPD medium by microarray analysis relative to control; assay type: functional; method in brief: as §3
Aspergillus fumigatus [6] = experiment: Induction of change in allergen Asp F4 protein level in iTRAQ-118 labelled cell wall fraction of drug-resistant Aspergillus fumigatus EMFR-S678P at 0.12 ug/ml after 24 hrs in YPD medium by MS (MS/MS) analysis relative to control; assay type: functional; method in brief: as §2
Aspergillus fumigatus [7] = experiment: Induction of change in 60s ribosomal protein L24, putative gene expression in drug-susceptible Aspergillus fumigatus KU80 delta-akuB at 0.12 ug/ml after 24 hrs in YPD medium by microarray analysis relative to control; assay type: functional; method in brief: as §3
Aspergillus fumigatus [8] = experiment: Induction of change in isocitrate dehydrogenase Idp1, putative protein level in iTRAQ-116 labelled secreted fraction of drug-susceptible Aspergillus fumigatus KU80 delta-akuB at 0.12 ug/ml after 48 hrs in YPD medium by MS (MS/MS) analysis relative to control; assay type: functional
Method in brief: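 Conidia (1 × 10⁵/ml) grown in YPD, 37°C, 225 rpm, ± 0.12 μg/ml caspofungin; filtrate taken as secreted fraction, French-press lysate 5,000 × g pellet as cell wall/plasma membrane. Trypsin digests 8-plex iTRAQ-labelled (drug-free channels as references), pooled, 2D-chromatography, MS/MS. Median-normalized; protein ratio = median of unique-peptide ratios, log2 normalized.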

Aspergillus fumigatus [9] = experiment: Induction of change in 60s ribosomal protein l2 gene expression in drug-susceptible Aspergillus fumigatus KU80 delta-akuB at 0.12 ug/ml after 24 hrs in YPD medium by microarray analysis relative to control; assay type: functional; method in brief: as §3
Aspergillus fumigatus [10] = experiment: Induction of change in Ribosomal protein S21e gene expression in drug-susceptible Aspergillus fumigatus KU80 delta-akuB at 0.12 ug/ml after 24 hrs in YPD medium by microarray analysis relative to control; assay type: functional; method in brief: as §3
Aspergillus fumigatus [11] = experiment: Induction of change in Ribosomal L28e protein family protein level in iTRAQ114 labelled secreted fraction of drug-susceptible Aspergillus fumigatus KU80 delta-akuB at 0.12 ug/ml after 24 hrs in YPD medium by MS (MS/MS) analysis relative to control; assay type: functional; method in brief: as §1
Aspergillus fumigatus [12] = experiment: Induction of change in allergen Asp F4 protein level in iTRAQ114 labelled secreted fraction of drug-resistant Aspergillus fumigatus EMFR-S678P at 0.12 ug/ml after 24 hrs in YPD medium by MS (MS/MS) analysis relative to control; assay type: functional, organism-based; method in brief: as §2
Aspergillus fumigatus [13] = experiment: Induction of change in ribosomal protein L27a protein level in iTRAQ114 labelled cell wall fraction of drug-susceptible Aspergillus fumigatus KU80 delta-akuB at 0.12 ug/ml after 24 hrs in YPD medium by MS (MS/MS) analysis relative to control; assay type: functional
Aspergillus fumigatus [14] = experiment: Induction of change in alkaline serine protease protein level in iTRAQ114 labelled cell wall fraction of drug-susceptible Aspergillus fumigatus KU80 delta-akuB at 0.12 ug/ml after 24 hrs in YPD medium by MS (MS/MS) analysis relative to control; assay type: functional; method in brief: as §1
Aspergillus fumigatus [15] = experiment: Induction of change in ATP citrate lyase, subunit 1, putative protein level in iTRAQ114 labelled secreted fraction of drug-resistant Aspergillus fumigatus EMFR-S678P at 0.12 ug/ml after 24 hrs in YPD medium by MS (MS/MS) analysis relative to control; assay type: functional; method in brief: as §2
Aspergillus fumigatus [16] = experiment: Induction of change in cytosolic small ribosomal subunit protein S12 protein level in iTRAQ114 labelled secreted fraction of drug-susceptible Aspergillus fumigatus KU80 delta-akuB at 0.12 ug/ml after 24 hrs in YPD medium by MS (MS/MS) analysis relative to control; assay type: functional; method in brief: as §1
Aspergillus fumigatus [17] = experiment: Induction of change in antigenic mitochondrial protein HSP60, putative protein level in iTRAQ-116 labelled secreted fraction of drug-resistant Aspergillus fumigatus EMFR-S678P at 0.12 ug/ml after 48 hrs in YPD medium by MS (MS/MS) analysis relative to control; assay type: functional; method in brief: as §2
Aspergillus fumigatus [18] = experiment: Induction of change in 40S ribosomal protein S3Ae protein level in iTRAQ114 labelled cell wall fraction of drug-susceptible Aspergillus fumigatus KU80 delta-akuB at 0.12 ug/ml after 24 hrs in YPD medium by MS (MS/MS) analysis relative to control; assay type: functional; method in brief: as §1
Aspergillus fumigatus [19] = experiment: Induction of change in nuclear transport factor NTF-2, putative protein level in iTRAQ-116 labelled secreted fraction of drug-resistant Aspergillus fumigatus EMFR-S678P at 0.12 ug/ml after 48 hrs in YPD medium by MS (MS/MS) analysis relative to control; assay type: functional; method in brief: as §2

Compound: CC[C@H](C)C[C@H](C)CCCCCCCCC(=O)N[C@H]1C[C@@H](O)[C@@H](NCCN)NC(=O)[C@@H]2[C@@H](O)CCN2C(=O)[C@H]([C@H](O)CCN)NC(=O)[C@H]([C@H](O)[C@@H](O)c2ccc(O)cc2)NC(=O)[C@@H]2C[C@@H](O)CN2C(=O)[C@H]([C@@H](C)O)NC1=O [CASPOFUNGIN]
- fold change (FC) (Aspergillus fumigatus [1]): -1
- fold change (FC) (Aspergillus fumigatus [2]): 1.07
- fold change (FC) (Aspergillus fumigatus [3]): -2
- fold change (FC) (Aspergillus fumigatus [4]): 7.6
- fold change (FC) (Aspergillus fumigatus [5]): -6.5
- fold change (FC) (Aspergillus fumigatus [6]): 1.07
- fold change (FC) (Aspergillus fumigatus [7]): 3.5
- fold change (FC) (Aspergillus fumigatus [8]): -6.1
- fold change (FC) (Aspergillus fumigatus [9]): 3.9
- fold change (FC) (Aspergillus fumigatus [10]): 3.6
- fold change (FC) (Aspergillus fumigatus [11]): -1.6
- Activity (Aspergillus fumigatus [12]): inactive
- fold change (FC) (Aspergillus fumigatus [13]): 1.9
- fold change (FC) (Aspergillus fumigatus [14]): 1.3
- fold change (FC) (Aspergillus fumigatus [15]): -1.07
- fold change (FC) (Aspergillus fumigatus [16]): 1.5
- fold change (FC) (Aspergillus fumigatus [17]): -1.15
- fold change (FC) (Aspergillus fumigatus [18]): 2.3
- fold change (FC) (Aspergillus fumigatus [19]): 1.07
